In ChEMBL document CHEMBL1649392, “Synthesis of substituted 3-amino-N-phenyl-1H-indazole-1-carboxamides endowed with antiproliferative activity” (Eur J Med Chem, 2011):

What was measured:
Assay type in all cases: functional
SK-OV-3 = test: Antiproliferative activity against human SKOV3 cells after 48 hrs by sulforhodamine B assay; conditions: SK-OV-3, 48 h
Summary of the method: (§1)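 NCI 60-cell-line panel covering nine cancer types (leukemia, non-small cell lung, colon, CNS, melanoma, ovarian, renal, prostate, breast). Compounds were first tested at a single dose, then in a five-dose screen (series starting 0.01, 0.1 …) if they met NCI threshold criteria. Reported per line: GI50 (molar concentration inhibiting 50% net growth), TGI (total growth inhibition) and LC50 (50% net cell death).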

NCI-H226 = test: Antiproliferative activity against human NCI-H226 cells after 48 hrs by sulforhodamine B assay; conditions: NCI-H226, 48 h; summary of the method: as §1
HCC 2998 = test: Antiproliferative activity against human HCC2998 cells after 48 hrs by sulforhodamine B assay; conditions: HCC 2998, 48 h; summary of the method: as §1
U-251 = test: Antiproliferative activity against human U251 cells after 48 hrs by sulforhodamine B assay; conditions: U-251, 48 h
Summary of the method: (§2)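 NCI 60-cell-line panel screen: single dose 10 µM first, then 5-dose testing (0.01, 0.1, … molar series). For each line, GI50 is the molar concentration giving 50% inhibition of net cell growth, TGI gives total inhibition of net growth, and LC50 gives 50% net cell death. Method follows the NCI DTP protocol.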

CAKI-1 = test: Antiproliferative activity against human Caki1 cells after 48 hrs by sulforhodamine B assay; conditions: CAKI-1, 48 h; summary of the method: as §1
SF-268 = test: Antiproliferative activity against human SF268 cells after 48 hrs by sulforhodamine B assay; conditions: SF-268, 48 h; summary of the method: as §1
HCT-15 = test: Antiproliferative activity against human HCT15 cells after 48 hrs by sulforhodamine B assay; conditions: HCT-15, 48 h; summary of the method: as §1
DU-145 = test: Antiproliferative activity against human DU145 cells after 48 hrs by sulforhodamine B assay; conditions: DU-145, 48 h, read-out: LC50 (the source's name); summary of the method: as §1
PC-3 = test: Antiproliferative activity against human PC3 cells after 48 hrs by sulforhodamine B assay; conditions: PC-3, 48 h; summary of the method: as §1
COLO 205 = test: Antiproliferative activity against human COLO205 cells after 48 hrs by sulforhodamine B assay; conditions: COLO 205, 48 h; summary of the method: as §1
UACC-257 = test: Antiproliferative activity against human UACC257 cells after 48 hrs by sulforhodamine B assay; conditions: UACC-257, 48 h; summary of the method: as §2
UO-31 = test: Antiproliferative activity against human UO31 cells after 48 hrs by sulforhodamine B assay; conditions: UO-31, 48 h; summary of the method: as §2
A549 = test: Antiproliferative activity against human A549 cells after 48 hrs by sulforhodamine B assay; conditions: A549, 48 h; summary of the method: as §1
SN12C = test: Antiproliferative activity against human SN12C cells after 48 hrs by sulforhodamine B assay; summary of the method: as §1
[1] = Antiproliferative activity against human […] cells after 48 hrs by sulforhodamine B assay; summary of the method: as §1
EKVX = test: Antiproliferative activity against human EKVX cells after 48 hrs by sulforhodamine B assay; summary of the method: as §1
K562 = test: Antiproliferative activity against human K562 cells after 48 hrs by sulforhodamine B assay; conditions: K562, 48 h; summary of the method: as §1
HOP-92 = test: Antiproliferative activity against human HOP92 cells after 48 hrs by sulforhodamine B assay; conditions: HOP-92, 48 h; summary of the method: as §1
T47D = test: Antiproliferative activity against human T47D cells after 48 hrs by sulforhodamine B assay; summary of the method: as §2
SF-539 = test: Antiproliferative activity against human SF539 cells after 48 hrs by sulforhodamine B assay; conditions: SF-539, 48 h, read-out: LC50 (the source's name); summary of the method: as §1
M14 = test: Antiproliferative activity against human M14 cells after 48 hrs by sulforhodamine B assay; conditions: M14, 48 h; summary of the method: as §1
786-0 = test: Antiproliferative activity against human 786-0 cells after 48 hrs by sulforhodamine B assay; conditions: 786-0, 48 h; summary of the method: as §1
BT-549 = test: Antiproliferative activity against human BT549 cells after 48 hrs by sulforhodamine B assay; conditions: BT-549, 48 h; summary of the method: as §1
Malme-3M = test: Antiproliferative activity against human MALME-3M cells after 48 hrs by sulforhodamine B assay; summary of the method: as §1
MOLT-4 = test: Antiproliferative activity against human MOLT4 cells after 48 hrs by sulforhodamine B assay; conditions: MOLT-4, 48 h, read-out: LC50 (the source's name); summary of the method: as §1
RXF 393 = test: Antiproliferative activity against human RXF393 cells after 48 hrs by sulforhodamine B assay; conditions: RXF 393, 48 h; summary of the method: as §1
SK-MEL-2 = test: Antiproliferative activity against human SK-MEL-2 cells after 48 hrs by sulforhodamine B assay; conditions: SK-MEL-2, 48 h; summary of the method: as §1
ACHN = test: Antiproliferative activity against human ACHN cells after 48 hrs by sulforhodamine B assay; conditions: read-out: LC50 (the source's name); summary of the method: as §1
[2] = Antiproliferative activity against human Hs 578T cells after 48 hrs by sulforhodamine B assay; summary of the method: as §1
OVCAR-5 = test: Antiproliferative activity against human OVCAR5 cells after 48 hrs by sulforhodamine B assay; conditions: OVCAR-5, 48 h; summary of the method: as §1
TK-10 = test: Antiproliferative activity against human TK10 cells after 48 hrs by sulforhodamine B assay; conditions: TK-10, 48 h; summary of the method: as §2
MDA-MB-231 = test: Antiproliferative activity against human MDA-MB-231 cells after 48 hrs by sulforhodamine B assay; conditions: MDA-MB-231, 48 h, read-out: LC50 (the source's name); summary of the method: as §1
[3] = read-out: LC50 (the source's name)

SMILES: Nc1nn(C(=O)Nc2ccc(Cc3ccccc3)cc2)c2ccccc12
- TGI (SK-OV-3): > 100 µM
- CC50 (SK-OV-3; [3]): > 100 µM
- TGI (NCI-H226): 58.2 µM
- CC50 (NCI-H226; [3]): > 100 µM
- TGI (HCC 2998): 35.9 µM
- CC50 (HCC 2998; [3]): > 100 µM
- LC50 (concentration giving 50% net cell death) (U-251): 65.9 µM
- TGI (U-251): 30.2 µM
- TGI (CAKI-1): 58 µM
- CC50 (CAKI-1; [3]): > 100 µM
- TGI (SF-268): 32.3 µM
- CC50 (SF-268; [3]): > 100 µM
- LC50 (concentration causing 50% net cell death) (HCT-15): > 100 µM
- TGI (HCT-15): > 100 µM
- CC50 (DU-145): > 100 µM
- TGI (PC-3): 51.1 µM
- CC50 (PC-3; [3]): > 100 µM
- LC50 (concentration causing 50% net cell death) (COLO 205): > 100 µM
- TGI (COLO 205): 37.7 µM
- GI50 (UACC-257): 10 µM
- TGI (UACC-257): 50.9 µM
- CC50 (UACC-257; [3]): > 100 µM
- TGI (UO-31): > 100 µM
- CC50 (UO-31; [3]): > 100 µM
- TGI (A549): 48.6 µM
- CC50 (A549; [3]): > 100 µM
- TGI (SN12C): 28 µM
- CC50 (SN12C; [3]): 60.6 µM
- GI50 [1]: 1.86 µM
- TGI [1]: 25.8 µM
- CC50 [1, 3]: 84 µM
- TGI (EKVX): 92 µM
- CC50 (EKVX; [3]): > 100 µM
- GI50 (K562): 1.2 µM
- LC50 (concentration causing 50% net cell death) (K562): > 100 µM
- LC50 (HOP-92): > 100 µM
- TGI (HOP-92): 42.6 µM
- LC50 (concentration giving 50% net cell death) (T47D): > 100 µM
- TGI (T47D): > 100 µM
- CC50 (SF-539): > 100 µM
- TGI (M14): > 100 µM
- CC50 (M14; [3]): > 100 µM
- TGI (786-0): 26.2 µM
- CC50 (786-0; [3]): 92.7 µM
- TGI (BT-549): 39.6 µM
- CC50 (BT-549; [3]): > 100 µM
- LC50 (concentration causing 50% net cell death) (Malme-3M): > 100 µM
- TGI (Malme-3M): 64.1 µM
- CC50 (MOLT-4): > 100 µM
- TGI (RXF 393): 58.2 µM
- CC50 (RXF 393; [3]): > 100 µM
- TGI (SK-MEL-2): > 100 µM
- CC50 (SK-MEL-2; [3]): > 100 µM
- CC50 (ACHN): > 100 µM
- TGI [2]: 71.8 µM
- CC50 [2, 3]: > 100 µM
- TGI (OVCAR-5): > 100 µM
- CC50 (OVCAR-5; [3]): > 100 µM
- TGI (TK-10): > 100 µM
- CC50 (TK-10; [3]): > 100 µM
- CC50 (MDA-MB-231): > 100 µM
